Measurements published in publication PMC3224553 (Bioorganic & medicinal chemistry letters, 2011).
Each block holds one compound with its values, some of them ahead of it.

How the values were obtained:
Caco-2 = Caco-2 permeability; format: in vitro ADME
Caco-2 permeability = format: in vitro ADME; conditions: human, Caco-2, Caco-2 Permeability Efflux Ratio
[1] = in vitro microsomal stability, human liver microsomes; format: in vitro ADME
[2] = in vitro microsomal stability, mouse liver microsomes; format: in vitro ADME
hPK M2 = hPK M2 (Homo sapiens, UniProt P14618); assay: luminescent pyruvate kinase-luciferase coupled assay; format: biochemical; conditions: for AC50: hPK M2 AC50, average from three separate experiments
Sequence of hPK M2 (P14618 whole entry): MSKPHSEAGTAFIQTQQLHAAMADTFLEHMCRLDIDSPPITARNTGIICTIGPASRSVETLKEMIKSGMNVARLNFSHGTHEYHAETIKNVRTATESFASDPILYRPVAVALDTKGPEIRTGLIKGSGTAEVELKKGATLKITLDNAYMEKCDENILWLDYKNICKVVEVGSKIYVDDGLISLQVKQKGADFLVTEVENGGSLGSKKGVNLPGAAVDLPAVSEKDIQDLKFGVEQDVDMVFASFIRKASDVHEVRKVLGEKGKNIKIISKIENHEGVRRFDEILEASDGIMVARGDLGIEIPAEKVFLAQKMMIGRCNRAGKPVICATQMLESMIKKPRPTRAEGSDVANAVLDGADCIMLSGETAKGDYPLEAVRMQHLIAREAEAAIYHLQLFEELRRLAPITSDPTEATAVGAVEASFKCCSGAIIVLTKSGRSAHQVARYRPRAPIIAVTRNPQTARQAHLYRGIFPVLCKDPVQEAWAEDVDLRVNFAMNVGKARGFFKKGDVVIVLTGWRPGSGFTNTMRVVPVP
Summary of the method: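 Human PKM2 activity is read by luminescence in a pyruvate kinase–luciferase coupled format. AC50 values are the average of three separate experiments. Maximum response is the % activation at 57 μM of test compound, normalized as described in the supporting information.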

Structure (SMILES): Cc1ccc(NS(=O)(=O)c2ccc3c(c2)CCC(=O)N3)cc1C [Compound 3]
Caco-2 Permeability Papp (A–B) (Caco-2): 14.9 10^−6, cm/s | Caco-2 Permeability Papp (B–A) (Caco-2): 12.21 10^−6, cm/s | efflux ratio (Caco-2 permeability): < 1 | half-life [1]: < 20 min | half-life [2]: < 20 min

Structure (SMILES): Cc1ccc(NS(=O)(=O)c2cccc(C(=O)O)c2)cc1C [Compound 5]
AC50 (hPK M2): > 20 µM

Structure (SMILES): Cc1ccc(NS(=O)(=O)c2ccc3ccccc3c2)cc1C [Compound 7]
AC50 (hPK M2): 18.4 µM

Structure (SMILES): Cc1ccc(NS(=O)(=O)c2ccc3c(c2)NC(=O)CO3)cc1C [Compound 11]
AC50 (hPK M2): 13.4 µM

Structure (SMILES): CC(=O)Nc1cccc(S(=O)(=O)Nc2ccc(C)c(C)c2)c1 [Compound 13]
AC50 (hPK M2): 13.1 µM

Structure (SMILES): CC(=O)N1CCCc2cc(S(=O)(=O)Nc3ccc(C)c(C)c3)ccc21 [Compound 14]
AC50 (hPK M2): 9 µM

Structure (SMILES): Cc1ccc(NS(=O)(=O)c2ccc3c(c2)oc(=O)n3C)cc1C [Compound 18]
AC50 (hPK M2): 4.3 µM

Structure (SMILES): Cc1ccc(NS(=O)(=O)c2cc3c(cc2N(C)C)NC(=O)CC3)cc1C [Compound 52]
half-life [1]: < 25 min | half-life [2]: < 25 min | PKM2 activation, result in words (hPK M2): retained activity

Structure (SMILES): CNc1cc2c(cc1S(=O)(=O)Nc1ccc(C)c(C)c1)CCC(=O)N2 [Compound 54]
half-life [1]: < 25 min | half-life [2]: < 25 min | PKM2 activation, result in words (hPK M2): retained activity

Structure (SMILES): Cc1ccc(NS(=O)(=O)c2cc3c(cc2N2CCC(N(C)C)C2)NC(=O)CC3)cc1C (stereo not shown) [Compound 56]
PKM2 activation, result in words (hPK M2): loss of activity

Structure (SMILES): Cc1ccc(NS(=O)(=O)c2cc3c(cc2N2CCCCC2)NC(=O)CC3)cc1C [Compound 57]
PKM2 activation, result in words (hPK M2): loss of activity

Structure (SMILES): O=C1CCc2cc(S(=O)(=O)Nc3ccc(F)c(Cl)c3)c(F)cc2N1 [Compound 66]
Caco-2 Permeability Papp (A–B) (Caco-2): 9.38 10^−6, cm/s | Caco-2 Permeability Papp (B–A) (Caco-2): 7.91 10^−6, cm/s | efflux ratio (Caco-2 permeability): ≤ 1

Structure (SMILES): Cc1ccc(NS(=O)(=O)c2cc3c(cc2N[C@@H](C)CO)NC(=O)CC3)cc1Cl [Compound 68]
Caco-2 Permeability Papp (A–B) (Caco-2): 1.13 10^−6, cm/s | Caco-2 Permeability Papp (B–A) (Caco-2): 11.9 10^−6, cm/s

Structure (SMILES): C[C@@H](CO)Nc1cc2c(cc1S(=O)(=O)Nc1ccc(F)c(Cl)c1)CCC(=O)N2 [Compound 69]
Caco-2 Permeability Papp (A–B) (Caco-2): 1.61 10^−6, cm/s | Caco-2 Permeability Papp (B–A) (Caco-2): 17.52 10^−6, cm/s

Structure (SMILES): Cc1ccc(NS(=O)(=O)c2cc(Br)cc3c2NC(=O)CC3)cc1Cl [Compound 75b]
PKM2 activation, result in words (hPK M2): no activity

The remaining lines, values ahead:

AC50 (hPK M2): > 20 µM
Structure (SMILES): Cc1ccc(NS(=O)(=O)c2ccc(F)cc2)cc1C [Compound 6]

AC50 (hPK M2): 18.3 µM
Structure (SMILES): Cc1ccc(NS(=O)(=O)c2cccc(Cl)c2)cc1C [Compound 8]

AC50 (hPK M2): 17.3 µM
Structure (SMILES): COc1ccc(S(=O)(=O)Nc2ccc(C)c(C)c2)cc1 [Compound 9]

AC50 (hPK M2): 10 µM
Structure (SMILES): Cc1ccc(NS(=O)(=O)c2ccc3c(c2)CCC(C)(C)O3)cc1C [Compound 10]

AC50 (hPK M2): > 20 µM
Structure (SMILES): Cc1ccc(NS(=O)(=O)c2ccc3[nH]c(=O)[nH]c3c2)cc1C [Compound 12]

AC50 (hPK M2): 8.3 µM
Structure (SMILES): Cc1ccc(NS(=O)(=O)c2ccc3c(c2)CC(=O)N3)cc1C [Compound 15]

AC50 (hPK M2): 7.1 µM
Structure (SMILES): Cc1ccc(NS(=O)(=O)c2ccc3c(c2)CCCC(=O)N3)cc1C [Compound 16]

AC50 (hPK M2): 6.9 µM
Structure (SMILES): CC(=O)Nc1ccc(S(=O)(=O)Nc2ccc(C)c(C)c2)cc1 [Compound 17]

AC50 (hPK M2): 6 µM
Structure (SMILES): Cc1ccc(NS(=O)(=O)c2ccc3c(c2)N(C)CCO3)cc1C [Compound 19]

AC50 (hPK M2): 0.94 µM
Structure (SMILES): Cc1ccc(NS(=O)(=O)c2ccc(N3CCCC3=O)cc2)cc1C [Compound 20]

AC50 (hPK M2): 2.3 µM
Structure (SMILES): Cc1ccc(NS(=O)(=O)c2ccc3c(c2)CC(=O)N3C)cc1C [Compound 21]

AC50 (hPK M2): 1.5 µM
Structure (SMILES): CC(=O)N1CCc2cc(S(=O)(=O)Nc3ccc(C)c(C)c3)ccc21 [Compound 22]

fold more potent than its enantiomer (hPK M2; (S)- vs (R)-alaninol derivative): 4 fold
Structure (SMILES): Cc1ccc(NS(=O)(=O)c2cc3c(cc2N[C@@H](C)CO)NC(=O)CC3)cc1C [Compound 63]

Caco-2 Permeability Papp (A–B) (Caco-2): 6.22 10^−6, cm/s | Caco-2 Permeability Papp (B–A) (Caco-2): 6.24 10^−6, cm/s | efflux ratio (Caco-2 permeability): ≤ 1
Structure (SMILES): Cc1ccc(NS(=O)(=O)c2cc3c(cc2F)NC(=O)CC3)cc1Cl [Compound 64]

PKM2 activation, result in words (hPK M2): no activity
Structure (SMILES): Cc1ccc(NS(=O)(=O)c2cc(Br)cc3c2NC(=O)CC3)cc1C [Compound 74b]

PKM2 activation, result in words (hPK M2): inactive
Structure (SMILES): Cc1ccc(NS(=O)(=O)c2cc(N[C@@H](C)CO)cc3c2NC(=O)CC3)cc1C [Compound 76b]

PKM2 activation, result in words (hPK M2): inactive
Structure (SMILES): Cc1ccc(NS(=O)(=O)c2cc(N[C@@H](C)CO)cc3c2NC(=O)CC3)cc1Cl [Compound 77b]
